Values after ≈ are worked out from the molar mass of the structure shown.

Holding throughout (format): functional
In test [1] the test system is Mycobacterium tuberculosis. In words: Antimicrobial activity against ofloxacin-resistant Mycobacterium tuberculosis H37Rv SRI 4000 assessed as growth inhibition after 7 days by broth microdilution assay. The settings on record: H37Rv SRI 4000, 168 h. An outline of the steps: (§1)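 Broth microdilution per CLSI in Middlebrook 7H9 + OADC; ten two-fold dilutions; inoculum targeted 1.0 × 10^6 CFU/mL M. tuberculosis; 37 °C, ~90% humidity, 7 days. Wells scored visually for turbidity, partial or complete clearing; MIC = lowest concentration visually inhibiting growth; percent inhibition at the MIC also recorded. Duplicates; rifampin or isoniazid positive control, medium-only and organism-only controls.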

The subject of test [2] is Mycobacterium tuberculosis. In words: Antimicrobial activity against rifampin-resistant Mycobacterium tuberculosis H37Rv SRI 1367 assessed as growth inhibition at MIC after 7 days by broth microdilution assay relative to control. In short, it runs like this:
as §1
A general note: Broth dilution looks for growth in wells or tubes with falling amounts of substance.

The test system of test [3] is Mycobacterium tuberculosis. In words: Antimicrobial activity against isoniazid-resistant Mycobacterium tuberculosis H37Rv SRI 1369 assessed as growth inhibition at MIC after 7 days by broth microdilution assay relative to control. In short, it runs like this: as §1
The test system of test [4] is Mycobacterium tuberculosis. Briefly: Antimicrobial activity against rifampin-resistant Mycobacterium tuberculosis H37Rv SRI 1367 assessed as growth inhibition after 7 days by broth microdilution assay. The following applies: H37Rv SRI 1367, 168 h. In short, it runs like this: as §1
Test [5] deals with Mycobacterium tuberculosis. In words: Antimicrobial activity against isoniazid-resistant Mycobacterium tuberculosis H37Rv SRI 1369 assessed as growth inhibition after 7 days by broth microdilution assay. The settings on record: H37Rv SRI 1369, 168 h. An outline of the steps:
as §1

Test [6] deals with Mycobacterium tuberculosis. In words: Antimicrobial activity against ofloxacin-resistant Mycobacterium tuberculosis H37Rv SRI 4000 assessed as growth inhibition at MIC after 7 days by broth microdilution assay relative to control. In short, it runs like this:
as §1

With `Clc1ccc2nc3c(c(-c4ccccc4)c2c1)CCC3`, the MIC in test [1] amounted to 12.5 µg/mL (≈ 44.7 µM); in test [4], 6.25 µg/mL (≈ 22.3 µM); in test [5], 6.25 µg/mL (≈ 22.3 µM). For the same compound, the “growth inhibition (GI)” value in test [2] was found to be 83%; in test [3], 69%; in test [6] it was 81%.

With `O=[N+]([O-])c1ccc2nc3c(c(-c4ccccc4)c2c1)CCCC3`, the results for the MIC in test [1], in test [4] and in test [5] were 3.12 µg/mL (≈ 10.3 µM), 3.12 µg/mL (≈ 10.3 µM) and 6.25 µg/mL (≈ 20.5 µM), respectively. Also, the “growth inhibition (GI)” value is 69% in test [2], 41% in test [3] and 50% in test [6].

Consider `O=[N+]([O-])c1ccc2nc3c(c(-c4ccccc4)c2c1)CCCCC3`, for which the MIC in test [1], in test [4] and in test [5] was 37.5 µg/mL (≈ 118 µM) in each case. Also, the “growth inhibition (GI)” value in test [2] is given as 72%; in test [3], 52%; in test [6], 70%.

`NNC(=O)c1ccncc1` [ISONIAZID]: the “growth inhibition (GI)” value in test [2] is listed as 85%. Also, in test [4], the MIC turned out to be 0.02 µg/mL (≈ 0.146 µM).

As for `CO[C@H]1/C=C/O[C@@]2(C)Oc3c(C)c(O)c4c(O)c(c(/C=N/N5CCN(C)CC5)c(O)c4c3C2=O)NC(=O)/C(C)=C\C=C\[C@H](C)[C@H](O)[C@@H](C)[C@@H](O)[C@@H](C)[C@H](OC(C)=O)[C@@H]1C` [RIFAMPIN], the MIC in test [1] is 1.56 µg/mL (≈ 1.9 µM); in test [5], 0.02 µg/mL (≈ 0.0243 µM). Moreover, the “growth inhibition (GI)” value in test [3] is reported as 74%; in test [6] it was 71%.

By MIC is commonly meant the least concentration at which growth counts as inhibited.
